From PubChem
rCAG RNA binder – binders of r(CAG) RNA repeats, primary screen, biochemical, fluorescence. actives 1.3% (n = 370,000). AID 651821, 2012. inhibition, % at 3 µM. r(CAG) RNA repeat, TO-PRO-1 dye displacement fluorescence;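 active = inhibition above the plate cutoff, the mean of all test compounds on that plate plus 3 SD, cut at about 35% in these data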;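 also: 0% = DMSO alone and 100% = 100 µM mitoxantrone as full dye displacement; higher means more dye released from RNA so lower well fluorescence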
HCV NS3 hel inh – inhibitors of HCV NS3 helicase, primary screen, biochemical, Cy5 molecular beacon fluorescence; NS3 helicase DNA unwinding; inhibition, % at 10.9 µM; actives 0.56% (n = 290,000);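 active = inhibition above the mean of all tested compounds plus 3 SD, set per campaign, cut at about 35% in these data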;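 also: 0% = DMSO wells and 100% = thioflavine S control wells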
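Measured by: Cy5 fluorescence, 0 and 60 min reads / Assay system: NS3 helicase fragment of HCV / Control set: low DMSO, high thioflavine S at 110 µM / Times: 1 h reaction at 25 °C, ATP-initiated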
TAAR1 antag – human TAAR1 antagonists, primary screen, Fluo-8 calcium fluorescence, CHO RD-HGA16 cells. Trace amine-associated receptor 1 (Homo sapiens), Q96RJ0. inhibition, % at 3 µM. actives 1.5% (n = 360,000). antagonist;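 active = inhibition above a per-plate cutoff, the mean inhibition of test compounds on that plate plus 3 SD, cut at about 49% in these data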;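 also: 0% = DMSO plus EC80 beta-PEA response and 100% = DMSO alone without agonist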
Target sequence (Q96RJ0 whole entry, looked up): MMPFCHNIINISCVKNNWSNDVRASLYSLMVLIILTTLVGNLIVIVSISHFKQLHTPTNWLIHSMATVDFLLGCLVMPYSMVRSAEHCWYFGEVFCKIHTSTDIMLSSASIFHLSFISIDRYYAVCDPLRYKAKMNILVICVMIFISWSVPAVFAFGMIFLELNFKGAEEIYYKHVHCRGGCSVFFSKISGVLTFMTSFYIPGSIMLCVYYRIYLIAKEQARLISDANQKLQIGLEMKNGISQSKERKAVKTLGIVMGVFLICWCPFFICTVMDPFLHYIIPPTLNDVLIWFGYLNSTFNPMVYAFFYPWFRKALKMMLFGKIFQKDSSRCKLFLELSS
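Test system: RD-HGA16 CHO cells with stable hTAAR1 and Gα16 / Probe or stimulus: EC80 β-phenethylamine stimulus / Times: seeding 17-24 h prior, 75-min 37 °C, 30-min RT dye loading / Detection: Fluo-8 calcium-sensitive fluorescence / Read-out basis: % inhibition scaled between DMSO and EC80 PEA controls / Repeats: singlicate, one well per test compound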
TAAR1 ag – human TAAR1 agonists, primary screen, Fluo-8 calcium fluorescence, CHO RD-HGA16 cells; AID 624467, 2012; vehicle wells 0%, saturating PEA agonist 100%; activation, % at 3 µM; actives 0.99% (n = 360,000); Trace amine-associated receptor 1 (Homo sapiens), Q96RJ0;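 active = activation above the mean activation of all test compounds in the run plus 3 SD, cut at about 38% in these data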
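Assay system – CHO-derived RD-HGA16 cells with stable Gα16 and human TAAR1 · Compound dosing – one-point dosing at 3 µM (nominal) · Incubation – 17-24 h seeding, 75 min 37 °C dye, 30 min RT · Measured by – kinetic Fluo-8 calcium fluorescence · Control set – DMSO vehicle as 0%, PEA at EC100 as 100% · Repeats – single well for each compound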
core dimer inh – inhibitors of HCV core protein dimerization, primary screen, biochemical, TR-FRET, high-throughput | TR-FRET GST/Flag-core106 dimerization, 1536-well | inhibition, % at 5 µM | actives 0.33% (n = 300,000) | AID 1899, 2009;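 active = inhibition above the mean of all tested compounds plus 3 SD, set per screening campaign, cut at about 45% in these data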
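Test system: GST/Flag-tagged HCV core106 proteins; Medium: KF-containing HEPES buffer, pH 7.45, DTT, CHAPS, BSA; Times: compound-protein-antibody incubation 4 h at 22.5 °C; Detection: TR-FRET 671 and 617 nm emission; Benchmarks: wells lacking GST-core106 and wells with excess unlabelled core106.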
TAAR1 nonsel count – nonselective antagonists in TAAR1 counter-screen cells, counter-screen for hTAAR1 antagonist project, cell-based, fluorescence, calcium; shares compounds with TAAR1 antag; counterscreen cell line, antagonist mode; inhibition, % at 3 µM; actives 77% (n = 2,400); in the data active = inhibition above about 22%;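 also: CHO-Ga16 host cells stimulated with ATP at an EC80 level; 0% = agonist EC80 plus vehicle and 100% = vehicle without agonist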
TAAR1 antag conf – human TAAR1 antagonists, retest of hits, confirmation, cell-based, fluorescence. shares compounds with TAAR1 antag. TAAR1-expressing cells, fluorescence antagonist read-out. inhibition, % at 3 µM. actives 40% (n = 2,400). AID 651785, 2012; in the data active = inhibition above about 49%;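 also: CHO-Ga16 host cells challenged with agonist PEA near its EC80; 0% = agonist at EC80 plus vehicle and 100% = vehicle with no agonist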
Ga16 nonsel ag – calcium activation in Ga16-expressing cells, counter-screen for TAAR1 antagonist project, cell-based, fluorescence. activation, % at 3 µM. agonist counterscreen. shares compounds with TAAR1 antag. actives 18% (n = 2,400); in the data active = activation above about 12%;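 also: 0% = vehicle wells and 100% = saturating stimulus response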
TAAR1 ag counter – TAAR1 activation by candidate antagonists – cell-based, fluorescence, counter-screen for TAAR1 antagonist project | shares compounds with TAAR1 antag | hTAAR1 cell line, agonist mode | activation, % at 3 µM | actives 2% (n = 2,400) | AID 651955, 2012; in the data active = activation above about 37%;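 also: CHO cells stably expressing TAAR1 with calcium dye readout; 0% = DMSO vehicle and 100% = full agonist response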
Starred values were filed as active, the others as inactive; nt = no result shown. Shown are actives, neighbours in structure and some others; about 3.7% of the full set was active somewhere.

SMILES | rCAG RNA binder | HCV NS3 hel inh | TAAR1 antag | TAAR1 ag | core dimer inh | TAAR1 nonsel count | TAAR1 antag conf | Ga16 nonsel ag | TAAR1 ag counter
C=CCN1[C@@H](Cc2ccccc2)COc2cc(F)ccc2S1(=O)=O | 0 | nt | nt | nt | nt | nt | nt | nt | nt
CCn1c(SCC(=O)Nc2ccccc2N2CCCCC2)nc2c1c(=O)n(C)c(=O)n2C | -4 | 2 | 55* | 13 | -6 | 27* | 47 | 10 | 10
CN(C)S(=O)(=O)N1CCC(Oc2ccc(C(=O)NC3CCOC(C)(C)C3)cc2)CC1 (configuration not stated) | -6 | -1 | -2 | 3 | -8 | nt | nt | nt | nt
Cc1ccc(-c2nc3cccnc3s2)cc1NS(=O)(=O)c1ccc2c(c1)OCCO2 | 27 | -11 | 59* | 9 | 3 | 30* | 37 | 7 | 2
CN(C)c1nc(Nc2ccc(Cl)cc2)nc(OCC#N)n1 | 3 | -5 | 58* | 8 | 3 | -2 | 40 | 2 | 17
COc1cc(/C=C(/C#N)C(=O)c2c(C)[nH]c3ccccc23)ccc1OCC#N | 8 | -4 | 55* | 9 | 10 | 24* | 50* | 19* | 40*
CS(=O)(=O)N(CC(=O)N1CCc2ccccc2C1)c1cccc(F)c1 | -5 | -1 | -4 | 4 | -5 | nt | nt | nt | nt
Cc1ccc(S(=O)(=O)Cc2ccc(C(=O)N3CCN(c4cc(C)ccc4C)CC3)o2)cc1 | -2 | 14 | 2 | 8 | 3 | nt | nt | nt | nt
O=C(c1cc(F)cc(F)c1)N1CCCC(c2nc(-c3cccs3)no2)C1 (configuration not stated) | 2 | nt | nt | nt | nt | nt | nt | nt | nt
O=C(CNC(=O)c1ccc(Br)o1)Nc1cccc(-c2cnc3ccccc3n2)c1 | 6 | -3 | 64* | 20 | 5 | 33* | 52* | 12* | 10
Brc1ccc(CSc2ccc3nnc(-c4ccccn4)n3n2)cc1 | -6 | -5 | 39 | 5 | 12 | nt | nt | nt | nt
O=C(NCCC1=CCCCC1)C1CCN(S(=O)(=O)c2ccccc2)CC1 | -3 | 3 | 13 | 0 | 2 | nt | nt | nt | nt
COC(=O)C1CN(Cc2ccc(OC)cc2)CCS(=O)(=O)N1Cc1ccc(OC)cc1 (configuration not stated) | 5 | nt | nt | nt | nt | nt | nt | nt | nt
CCCN(CCC)S(=O)(=O)c1ccc(NS(C)(=O)=O)cc1 | 1 | 1 | 4 | 3 | 3 | nt | nt | nt | nt
COc1ccc(CCN2C(=O)C=CC2=O)cc1OC | 3 | nt | 17 | 17 | nt | nt | nt | nt | nt
COc1ccc(-c2cc(C(=O)Nc3cc(S(N)(=O)=O)ccc3C)c3ccccc3n2)cc1OC | 23 | nt | 31 | 5 | 3 | nt | nt | nt | nt
O=C(CCCN1C(=O)/C(=C/c2cccs2)SC1=S)Nc1ccc(O)c(C(=O)O)c1 | nt | -14 | nt | nt | nt | nt | nt | nt | nt
CCCCCCSc1cccc(-c2nc3ccc(C)cn3c2NCc2ccccc2)c1 | 0 | nt | 52* | 5 | -12 | 18 | 18 | 1 | 3
O=C(CNC(=O)c1[nH]cnc1C(=O)NC(c1ccccc1)c1ccccc1)OCc1ccccc1 | 0 | -22 | 68* | 10 | 11 | 26* | 42 | 4 | 1
COc1ccc(N(CC(=O)Nc2cccc(C(C)=O)c2)S(=O)(=O)c2ccc(NC(C)=O)cc2)cc1 | 16 | -7 | 61* | 17 | nt | 35* | 55* | 11 | 12
CC1C(=O)N(Cc2cn(CCC3OCCCO3)nn2)CCS(=O)(=O)N1Cc1ccc(-c2ccc(Cl)cc2)cc1 (configuration not stated) | 6 | nt | 87* | 19 | nt | 45* | 59* | 16* | 10
Cc1[nH]nc2c1C(c1ccccc1)N(c1ccccc1)C2=O (configuration not stated) | 2 | nt | -12 | 0 | nt | nt | nt | nt | nt
O=S1(=O)c2ccc(N3CC[C@@H](O)C3)cc2OCCCN1C1CC1 | 7 | nt | nt | nt | nt | nt | nt | nt | nt
Nn1c(SCc2cccc3ccccc23)nnc1-c1cc(-c2ccc(F)cc2)n[nH]1 | 9 | nt | nt | nt | nt | nt | nt | nt | nt
CCN(CC)S(=O)(=O)c1ccc(S(=O)(=O)N(CC(=O)Nc2ccccc2)Cc2ccco2)cc1 | -1 | 0 | 62* | 17 | 9 | 31* | 53* | 9 | 9
SMILES | rCAG RNA binder | HCV NS3 hel inh | TAAR1 antag | TAAR1 ag | core dimer inh | TAAR1 nonsel count | TAAR1 antag conf | Ga16 nonsel ag | TAAR1 ag counter
CC(=O)CC[C@@H]1CC[C@]2(CCCN(C(=O)C3CCCCC3)C2)O1 | -1 | nt | nt | nt | nt | nt | nt | nt | nt
CCOC(=O)c1c(N2C(=O)C3C4C=CC(C4)C3C2=O)sc2c1CCC(C)C2 (configuration not stated) | -8 | -18 | -17 | -2 | 4 | nt | nt | nt | nt
CCCCc1c(-c2ccccc2OC)ncn1C(C)c1ccccc1 (configuration not stated) | 0 | nt | 0 | 4 | nt | nt | nt | nt | nt
COc1cccc(CN2CCN(C(=O)c3cc(-c4cccnc4)nc4ccc(C)cc34)CC2)c1 | -5 | -14 | 66* | 14 | 6 | 27* | 48 | 9 | 8
CCc1cc2c(nc1CC)CCCN2S(=O)(=O)c1cccs1 | 0 | nt | -32 | -1 | nt | nt | nt | nt | nt
COc1cc2oc3ccc(C#Cc4ccc(N)cc4)cc3c(=O)c2cc1OC | 24 | nt | 56* | 12 | -8 | 25* | 31 | 3 | 0
OCC(CCc1c[nH]c2ccccc12)c1c[nH]c2ccccc12 (configuration not stated) | 6 | nt | 53* | 25 | nt | 24* | 29 | 7 | 11
O=C(O)c1ccc(N/N=C/c2ccc(OC(=O)c3cccc(Cl)c3)cc2)cc1 | 29 | 23 | 84* | 20 | -101 | 48* | 60* | 8 | 13
